This passage reports ED50 and Activity results from ChEMBL document CHEMBL1909525, “Synthesis and anticonvulsant activity of novel 2,6-diketopiperazine derivatives. Part 1: perhydropyrrole[1,2-a]pyrazines” (Eur J Med Chem, 2011).

Experiment [1] concerns Mus musculus. As to the kind of experiment: Anticonvulsant activity in ip dosed albino Carworth Farms No.1 mouse assessed as protection against electric-current for 3 secs-induced seizure after 0.25 hrs by 6Hz minimal clonic seizure test. In kind it is functional. As to conditions: albino Carworth Farms No.1, ip.
Experiment [2] relates to Mus musculus. Kind of experiment: Anticonvulsant activity in albino Carworth Farms No.1 mouse assessed as protection against electric-current for 3 secs-induced seizure at 100 mg/kg, ip after 2 hrs by 6Hz minimal clonic seizure test. In kind it is functional, organism-based. Set-up: dose 100 mg/kg. An outline of the steps: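 6 Hz psychomotor seizure test in mice. Compound given i.p. as a suspension in 0.5% methylcellulose. Corneal stimulation at 32 mA, 0.2-ms monopolar rectangular pulses at 6 Hz for 3 s, from a constant-current device. Tests run 0.25–4 h after dosing. A mouse counted as protected if it resumed normal exploratory behaviour within 10 s; scored as protected/tested.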

Activity calls are given as the source filed them. No cut-off for these calls is given here.

Regarding `O=C1NC(=O)[C@@H]2CCCN2[C@H]1c1ccccc1`, the ED50 with Mus musculus [1] worked out at 9.93 mg/kg. The result in the experiment with Mus musculus [2] was inactive.

As a reminder, the ED50 is the dose at which the effect has come halfway, by size or by number of responders.
